Assay results from the M2OR odorant receptor database.

What was measured:
Conditions in all cases: stereoisomer not certain
OR2C1 [1] = system: OR2C1
Summary of the method: (§1)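 Whether a receptor–molecule pair is responsive (active) rests on the original authors' judgment that its measured signal was statistically different from baseline. Pairs without that judgment are non-responsive (inactive). Sources used varied assay methods, commonly transient luciferase assays in mammalian cell lines.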
Target sequence in this assay (as listed by the source): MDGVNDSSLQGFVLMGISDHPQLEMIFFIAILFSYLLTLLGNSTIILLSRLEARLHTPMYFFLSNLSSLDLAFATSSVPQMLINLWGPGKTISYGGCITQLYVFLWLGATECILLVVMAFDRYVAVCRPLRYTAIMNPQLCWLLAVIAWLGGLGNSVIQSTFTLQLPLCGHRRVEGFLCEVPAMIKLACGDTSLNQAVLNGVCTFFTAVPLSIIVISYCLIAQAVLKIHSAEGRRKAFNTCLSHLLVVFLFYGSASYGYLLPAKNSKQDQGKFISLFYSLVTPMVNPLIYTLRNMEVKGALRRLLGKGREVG

OR2C1 [2] = system: OR2C1; remark: listed apart in the source
Summary of the method: as §1
Target sequence in this assay (as listed by the source): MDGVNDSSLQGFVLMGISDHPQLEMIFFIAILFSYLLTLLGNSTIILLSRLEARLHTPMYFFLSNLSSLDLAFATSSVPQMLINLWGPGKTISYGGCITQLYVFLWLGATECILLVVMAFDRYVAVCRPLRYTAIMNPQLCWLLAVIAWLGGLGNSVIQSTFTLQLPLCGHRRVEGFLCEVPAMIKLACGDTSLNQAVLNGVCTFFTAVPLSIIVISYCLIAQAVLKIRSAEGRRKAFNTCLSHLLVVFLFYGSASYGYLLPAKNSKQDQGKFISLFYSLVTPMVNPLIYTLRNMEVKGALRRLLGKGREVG

OR2C1 [3] = system: OR2C1; remark: listed apart in the source
Summary of the method: as §1
Target sequence in this assay (as listed by the source): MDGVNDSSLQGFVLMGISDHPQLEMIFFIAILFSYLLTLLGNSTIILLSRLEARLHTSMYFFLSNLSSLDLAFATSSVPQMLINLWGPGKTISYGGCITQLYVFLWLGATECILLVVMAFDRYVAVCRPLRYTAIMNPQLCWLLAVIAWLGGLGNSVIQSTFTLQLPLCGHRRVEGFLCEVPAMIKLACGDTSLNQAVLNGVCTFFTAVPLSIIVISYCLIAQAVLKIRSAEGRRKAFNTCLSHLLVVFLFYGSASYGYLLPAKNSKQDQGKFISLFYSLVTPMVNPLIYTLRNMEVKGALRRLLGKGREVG

OR2C1 [4] = system: OR2C1; remark: listed apart in the source
Summary of the method: as §1
Target sequence in this assay (as listed by the source): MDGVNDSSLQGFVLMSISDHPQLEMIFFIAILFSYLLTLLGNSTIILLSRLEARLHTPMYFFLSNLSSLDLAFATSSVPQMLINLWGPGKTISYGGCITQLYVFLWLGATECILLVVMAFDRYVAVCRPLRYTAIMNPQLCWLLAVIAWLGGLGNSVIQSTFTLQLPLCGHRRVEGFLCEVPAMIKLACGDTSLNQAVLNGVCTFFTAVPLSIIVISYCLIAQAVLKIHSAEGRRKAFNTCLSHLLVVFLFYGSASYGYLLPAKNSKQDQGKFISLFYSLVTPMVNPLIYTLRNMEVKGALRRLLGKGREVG

OR2C1 [5] = system: OR2C1; remark: listed apart in the source
Summary of the method: as §1
Target sequence in this assay (as listed by the source): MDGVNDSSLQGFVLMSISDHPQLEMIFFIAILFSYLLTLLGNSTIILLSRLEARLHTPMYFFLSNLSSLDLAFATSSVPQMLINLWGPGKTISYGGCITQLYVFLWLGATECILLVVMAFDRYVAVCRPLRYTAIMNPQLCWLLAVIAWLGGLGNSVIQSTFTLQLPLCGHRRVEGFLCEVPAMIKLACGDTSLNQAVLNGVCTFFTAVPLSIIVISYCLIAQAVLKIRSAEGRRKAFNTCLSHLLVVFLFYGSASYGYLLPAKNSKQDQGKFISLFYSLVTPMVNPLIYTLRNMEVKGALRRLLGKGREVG

OR2C1 [6] = system: OR2C1; remark: listed apart in the source
Summary of the method: as §1
Target sequence in this assay (as listed by the source): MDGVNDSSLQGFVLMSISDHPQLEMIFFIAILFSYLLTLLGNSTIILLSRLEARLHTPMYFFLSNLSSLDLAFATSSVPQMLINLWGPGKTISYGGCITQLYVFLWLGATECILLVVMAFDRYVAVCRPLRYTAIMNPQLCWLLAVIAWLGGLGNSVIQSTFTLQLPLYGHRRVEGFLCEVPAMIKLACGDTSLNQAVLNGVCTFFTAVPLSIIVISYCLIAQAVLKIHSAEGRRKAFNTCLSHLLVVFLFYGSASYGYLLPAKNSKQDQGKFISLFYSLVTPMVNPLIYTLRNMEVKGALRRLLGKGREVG

OR2C3 [7] = system: OR2C3
Summary of the method: as §1
Target sequence in this assay (as listed by the source): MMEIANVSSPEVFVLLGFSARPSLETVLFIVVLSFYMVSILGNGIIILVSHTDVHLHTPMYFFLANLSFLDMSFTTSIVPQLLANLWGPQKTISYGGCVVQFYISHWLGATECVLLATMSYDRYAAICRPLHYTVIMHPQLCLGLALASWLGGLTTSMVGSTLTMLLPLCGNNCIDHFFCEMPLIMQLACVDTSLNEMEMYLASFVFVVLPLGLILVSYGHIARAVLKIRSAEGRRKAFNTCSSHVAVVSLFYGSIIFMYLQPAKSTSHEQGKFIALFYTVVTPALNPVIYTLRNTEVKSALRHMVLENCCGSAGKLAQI

OR2C3 [8] = system: OR2C3; remark: listed apart in the source
Summary of the method: as §1
Target sequence in this assay (as listed by the source): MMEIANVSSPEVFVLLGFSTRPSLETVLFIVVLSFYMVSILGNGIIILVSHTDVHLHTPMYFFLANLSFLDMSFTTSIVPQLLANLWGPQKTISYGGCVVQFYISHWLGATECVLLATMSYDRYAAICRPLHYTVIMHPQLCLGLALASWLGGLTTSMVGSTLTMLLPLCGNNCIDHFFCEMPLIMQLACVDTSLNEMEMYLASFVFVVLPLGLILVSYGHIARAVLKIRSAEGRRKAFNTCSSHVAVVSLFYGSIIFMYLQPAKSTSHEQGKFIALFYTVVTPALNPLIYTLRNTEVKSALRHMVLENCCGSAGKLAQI

OR2D2 (Homo sapiens) = OR2D2 (Homo sapiens) (UniProt Q9H210)
Summary of the method: as §1

OR2C3 (Homo sapiens) = OR2C3 (Homo sapiens) (UniProt Q8N628)
Summary of the method: as §1

Measured: odorant receptor agonist call;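 further: active if original authors judged signal statistically different from baseline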

OR2D2 (Homo sapiens), sequence (Q9H210 whole entry): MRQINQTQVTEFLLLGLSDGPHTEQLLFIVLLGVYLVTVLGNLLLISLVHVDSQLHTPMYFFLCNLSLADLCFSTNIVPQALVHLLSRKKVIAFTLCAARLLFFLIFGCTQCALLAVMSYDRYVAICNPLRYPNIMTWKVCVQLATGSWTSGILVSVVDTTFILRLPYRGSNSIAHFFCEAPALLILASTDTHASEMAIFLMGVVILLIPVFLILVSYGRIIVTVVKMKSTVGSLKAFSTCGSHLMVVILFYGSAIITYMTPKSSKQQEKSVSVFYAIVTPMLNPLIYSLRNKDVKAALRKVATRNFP
OR2C3 (Homo sapiens), sequence (Q8N628 whole entry): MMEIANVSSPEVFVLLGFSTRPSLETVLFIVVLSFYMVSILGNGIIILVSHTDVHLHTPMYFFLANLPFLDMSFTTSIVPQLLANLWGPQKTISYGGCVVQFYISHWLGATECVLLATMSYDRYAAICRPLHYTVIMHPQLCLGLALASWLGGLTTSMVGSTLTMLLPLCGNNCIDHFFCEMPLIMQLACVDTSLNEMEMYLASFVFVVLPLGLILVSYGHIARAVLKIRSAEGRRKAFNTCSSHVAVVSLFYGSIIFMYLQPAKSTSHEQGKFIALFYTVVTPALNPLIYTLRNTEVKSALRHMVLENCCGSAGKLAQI

O=CC=Cc1ccccc1
active: OR2C1 [5] | OR2C1 [6]
inactive: OR2C1 [1] | OR2C1 [2] | OR2C1 [3] | OR2C1 [4]

C=CCOC(=O)Cc1ccccc1
inactive: OR2C1 [2] | OR2C3 [7] | OR2C3 [8] | OR2D2 (Homo sapiens)

Cc1c([N+](=O)[O-])c(C)c([N+](=O)[O-])c(C(C)(C)C)c1[N+](=O)[O-]
inactive: OR2C3 (Homo sapiens) | OR2D2 (Homo sapiens)
